From PubChem
TRPC6 inh = mouse TRPC6 channel inhibitors, primary screen, cell-based, HEK293, membrane potential dye; Short transient receptor potential channel 6 (Mus musculus), Q61143; ACh-evoked depolarization; active compounds read low; B-score at 10 µM; 1.1% of 310,000 active;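 active = B-score under library mean minus 3 SD, initial fluorescence not abnormally high, positive integrated signal ratio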;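 also: B-score derived from integrated fluorescence ratio over the kinetic read; more negative B-score means stronger inhibition of depolarization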
Target sequence (Q61143 whole entry, looked up): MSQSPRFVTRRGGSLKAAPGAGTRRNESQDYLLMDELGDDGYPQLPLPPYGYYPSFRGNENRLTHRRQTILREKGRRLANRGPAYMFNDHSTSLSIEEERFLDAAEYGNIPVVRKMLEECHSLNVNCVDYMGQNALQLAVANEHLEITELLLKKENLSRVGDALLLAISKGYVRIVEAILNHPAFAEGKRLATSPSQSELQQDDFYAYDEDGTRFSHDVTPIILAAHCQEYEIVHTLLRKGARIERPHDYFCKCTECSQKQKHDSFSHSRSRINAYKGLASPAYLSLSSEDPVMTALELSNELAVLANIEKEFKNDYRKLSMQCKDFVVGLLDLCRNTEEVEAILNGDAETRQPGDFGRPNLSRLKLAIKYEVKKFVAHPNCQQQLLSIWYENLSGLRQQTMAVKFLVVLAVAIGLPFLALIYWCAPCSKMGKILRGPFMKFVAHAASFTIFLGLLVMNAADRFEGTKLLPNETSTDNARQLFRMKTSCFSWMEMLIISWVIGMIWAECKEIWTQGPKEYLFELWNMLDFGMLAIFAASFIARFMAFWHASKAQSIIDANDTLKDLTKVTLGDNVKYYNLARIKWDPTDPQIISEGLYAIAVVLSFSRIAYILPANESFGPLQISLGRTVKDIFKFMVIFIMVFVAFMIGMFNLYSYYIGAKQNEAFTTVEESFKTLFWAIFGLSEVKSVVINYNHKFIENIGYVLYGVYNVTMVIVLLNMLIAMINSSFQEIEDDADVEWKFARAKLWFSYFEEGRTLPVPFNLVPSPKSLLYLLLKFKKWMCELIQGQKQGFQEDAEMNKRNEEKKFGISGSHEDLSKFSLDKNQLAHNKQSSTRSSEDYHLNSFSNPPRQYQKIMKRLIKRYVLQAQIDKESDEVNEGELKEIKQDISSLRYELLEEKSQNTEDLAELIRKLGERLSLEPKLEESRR
TRPC4 block = inhibitors of mouse TRPC4 channel, primary screen, Fluo4 calcium, HEK293 TRPC4beta/mu-opioid cells; B-score at 10 µM; Short transient receptor potential channel 4 (Mus musculus), Q9QUQ5; 0.39% of 300,000 active; DAMGO-evoked Fluo4 calcium flux; active compounds read low;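 active = B-score over 3 SD under the library average, no early fluorescence shift, positive overall ratio signal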
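Assay system: Stable TRPC4beta/mu-opioid receptor HEK293 cells | Reagent: DAMGO in two steps, submaximal then maximal | Compound dosing: Single concentration per test compound | Signal: Fluo4 Ca2+ flux fluorescence | Evaluation: Per-well B score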
TRPC4 agonist = activators of mouse TRPC4 channel, primary screen, Fluo4 calcium, HEK293 TRPC4beta/mu-opioid cells | Short transient receptor potential channel 4 (Mus musculus), Q9QUQ5 | Fluo4 calcium fluorescence; active compounds read high | B-score at 10 µM | 0.49% of 310,000 active;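 active = B-score above 5 SD of library B-scores, and initial fluorescence ratio not above library mean plus 5 SD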;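 also: positive B-score marks a calcium rise read as TRPC4 activation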
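Test system: HEK293 cells stably co-expressing mouse TRPC4beta and mu-opioid receptor | Schedule: Fluo4 dye loading 45 min at room temperature, 110 s recording | Measured by: Kinetic Fluo4 calcium fluorescence, 5 s baseline at 1 Hz | Evaluation: B score of integrated ratio | Controls: Buffer (low) and maximal DAMGO (high)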
TRPC6 activator = mouse TRPC6 channel activators, primary screen, cell-based, HEK293, membrane potential dye | Short transient receptor potential channel 6 (Mus musculus), Q61143 | HEK293-TRPC6 membrane potential dye fluorescence; active compounds read high | B-score at 10 µM | 0.13% of 310,000 active | AID 2550, 2010;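 active = B-score of the integrated fluorescence ratio above library mean plus 3 SD, and starting fluorescence ratio within library mean plus 5 SD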;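 also: higher score means more depolarization so channel activation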
TRPC4 PAM = positive allosteric modulators of TRPC4, primary screen, cell-based, mouse TRPC4beta, HEK293 mu-opioid, Fluo-4 calcium. Short transient receptor potential channel 4 (Mus musculus), Q9QUQ5. DAMGO EC20, Fluo-4 Ca2+ flux; active compounds read high. B-score at 10 µM. 0.42% of 310,000 active;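 active = B-score of calcium response area above 5 SD of library B-scores, with initial fluorescence ratio within 5 SD of library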
Numbers stand for hits; n = inactive. An excerpt weighted towards active compounds, which were near 2.3% of everything screened.

SMILES	TRPC6 inh	TRPC4 block	TRPC4 agonist	TRPC6 activator	TRPC4 PAM
O=C(NCc1cccnc1)C(=O)Nc1cc2c3c(c1)CC(=O)N3CCC2	n	n	n	n	n
COc1ccc(/C=N/Nc2nc(N3CCCC3)nc(N3CCCC3)n2)cc1	n	n	n	n	n
Cc1nn(C(=O)CNS(=O)(=O)c2ccccc2)c(C)c1Sc1ccc(Cl)cc1	n	-7	n	n	n
COc1ccc(OCc2cc(C(=O)N3CCOCC3)no2)c(Cl)c1	n	n	n	n	n
COc1ccc(N(C(=O)C(C)C)S(=O)(=O)c2ccc3ccccc3c2)cc1	n	n	n	n	n
Cc1ccc(C)c(NC(=O)c2cc(=O)c3ccccc3o2)c1	n	n	n	n	12
O=[N+]([O-])c1ccc(NC(=S)N2CCc3ccccc3C2)cc1	n	-6	n	n	n
Cn1c(-c2cccc3ccccc23)n[nH]c1=S	n	n	102	n	n
O=C(NNC(=S)NC(=O)c1cccc([N+](=O)[O-])c1)c1ccc(Br)cc1	n	n	79	n	n
CCOC(=O)C1(CCOC)CCN(Cc2ccccc2-c2ccco2)CC1	n	n	123	n	n
Cc1ccc(C)c(-n2cc(CN3CCCN(C=O)CC3)c(-c3ccccc3)n2)c1	n	n	72	n	n
Cc1ccccc1-c1nc(CN2CCC(C(=O)NCc3cccs3)CC2)c(C)o1	n	-6	n	n	n
CCOC(=O)c1sc(=S)n(-c2ccccc2)c1SC	n	n	n	n	n
O=S(=O)(c1ccc(-n2cnnn2)cc1)N1CCC(N2CCCCC2)CC1	n	n	n	n	12
CCn1c(=O)c2cc(C(=O)N(C)c3cc(C)ccc3OC)sc2c2ccccc21	n	-6	n	n	n
CSc1nnc(Cc2sc(-c3ccccc3)nc2-c2ccccc2)o1	n	n	n	n	20
COCCCn1c(N)c(-c2nc3ccccc3n2C)c2nc3ccccc3nc21	n	n	74	n	n
COc1ccc(C(Nc2ccccn2)c2c(NC(=O)c3ccco3)sc(C)c2C)cc1OC (centres undefined)	n	-6	n	n	n
O=c1c(Cc2ccc(F)cc2)c(O)ccn1CCc1cnc[nH]1	n	n	108	n	n
CCOC(=O)Cn1c(=O)oc2cc(S(=O)(=O)Nc3ccc(F)cc3)ccc21	n	n	47	n	n
CN1CCN(C(=O)Nc2ccccc2)CC1	n	n	n	n	n
COc1ccc(S(=O)(=O)Nc2ccccc2C(=O)N2CCOCC2)cc1C	n	n	n	n	n
CN(CCCNC(=O)CCCOc1cc(=O)n(C)c2ccccc12)Cc1ccccc1	n	n	n	n	19
Cc1ccc(S(=O)(=O)Nc2ccc(Cl)cn2)cc1C	n	n	n	n	n
CCN1CCCC1CNCc1ccc(Cl)cc1Cl (centres undefined)	n	n	n	n	29
SMILES	TRPC6 inh	TRPC4 block	TRPC4 agonist	TRPC6 activator	TRPC4 PAM
Cn1nc(C(F)(F)F)c(-c2ccc(F)cc2)c1NC(=O)c1cccnc1	n	n	n	n	n
COc1ccc(Nc2cc(C)c3c(O)cccc3n2)cc1	n	-5	n	n	n
COC(=O)c1ccccc1NC(=O)CN1CCN(C23CC4CC(CC(C4)C2)C3)CC1	n	n	n	20	n
COC(=O)c1cc(-c2ccc(Cl)cc2)n[nH]1	n	n	n	n	n
O=C(O)c1cccc(-c2ccc(/C=N/Nc3ccc([N+](=O)[O-])cc3)o2)c1	n	n	n	n	n
CCCCN(CC)CCCNC(=O)CC1Oc2ccccc2NC1=O (centres undefined)	n	n	56	n	n
O=c1c2cc(Br)ccc2nc(-c2ccc(Cl)cc2)n1O	n	n	175	n	n
COc1ccc(OC)c2c(C)cc(N3CCN(C(=O)c4ccc(C)cc4)CC3)nc12	n	n	n	n	n
CCCOc1cccc(C(=O)NCCNC(=O)c2ccco2)c1	n	-6	n	n	n
CN(C)C(=O)c1ccc(Nc2nnc(-c3ccc(O)cc3)c3ccccc23)cc1	n	n	60	n	n
COC(=O)NCC(c1cccnc1)N1CCN(c2ccccc2OC)CC1 (centres undefined)	n	n	69	n	n
Cc1cc(C)c2nc(N3CCC(C(=O)NCc4ccccn4)CC3)sc2c1	n	n	n	n	n
O=C(CS(=O)(=O)c1ccccc1)NCc1ccc(Cl)cc1	n	n	n	n	n
CN(C)C(CNC(=O)c1ccc(C(F)(F)F)cc1)c1ccco1 (centres undefined)	n	-7	86	n	n
COc1cccc(-c2nn(-c3ccccc3)cc2CO)c1	n	n	n	n	n
COc1ccc2[nH]c(=O)c(CN(C(=O)c3ccco3)C3CCCCC3)cc2c1	n	n	n	n	10
CCNC(=O)C1(c2ccccc2)CCCC1	n	n	n	n	n
NC(N)=NCCCC(NC(=O)c1ccccc1)C(=O)Nc1ccc([N+](=O)[O-])cc1 (centres undefined)	n	n	123	n	n
O=C(N/N=C/c1ccccc1[N+](=O)[O-])c1cnccn1	n	n	n	n	20
Cc1nc2ccccc2n1CC(O)COc1ccccc1Cl (centres undefined)	n	-7	n	n	n
Cc1cc(S(=O)(=O)N2CCC(N3CCCCC3)CC2)ccc1-n1cnnn1	n	n	n	n	33
CCc1cccc(C)c1N=Cc1c(O)c2ccccc2oc1=O	n	n	n	n	n
COc1ccccc1NC(=O)CSc1nnc(-c2ccoc2C)n1C	n	n	n	n	n
Cc1ccc(S(=O)(=O)c2cnc(-c3ccccc3)nc2N2CCN(C)CC2)cc1	n	-6	n	n	n
CCOC(=O)C1(CC2CCCCO2)CCN(Cc2c(C)cc(C)cc2-n2cccn2)CC1 (centres undefined)	n	n	106	n	n
CC(C(=O)O)n1c2ccccc2c2cnn(C)c(=O)c21 (centres undefined)	n	n	n	n	n
CCCc1c(-c2ccc(O)cc2)nn(-c2ccc(O)cc2)c1-c1ccc(O)cc1	n	n	n	n	27
